From ChEMBL document CHEMBL4270548, “Discovery of a potent glucokinase activator with a favorable liver and pancreas distribution pattern for the treatment of type 2 diabetes mellitus” (Eur J Med Chem, 2018)
≈ marks a conversion by molar mass, not a printed value. Calls of active or inactive are those of the source. The rule behind the calls is not given here.

Columns and labels:
[1] = Aqueous solubility of the compound in phosphate buffered saline at pH 7.4 at 8 to 2000 uM by nephelometric method; type: physicochemical
Outline: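 Compound serial dilutions (8 µM–2 mM, before addition to buffer) transferred into PBS pH 7.4 (5 µL into 95 µL). Solubility read by nephelometry. Only wells with blank below mean blank + 2SD were used.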

[2] = target: T1, Hexokinase-4 (Homo sapiens) (UniProt P35557); assay: Activation of human glucokinase assessed as conversion of D-glucose to D-glucose-6-phosphate at 10 uM preincubated for 10 mins followed by 5 mM glucose addition measured for 5 mins at 30 secs time interval by G6PDH/NADP coupled assay relative to control
T1 sequence (whole entry): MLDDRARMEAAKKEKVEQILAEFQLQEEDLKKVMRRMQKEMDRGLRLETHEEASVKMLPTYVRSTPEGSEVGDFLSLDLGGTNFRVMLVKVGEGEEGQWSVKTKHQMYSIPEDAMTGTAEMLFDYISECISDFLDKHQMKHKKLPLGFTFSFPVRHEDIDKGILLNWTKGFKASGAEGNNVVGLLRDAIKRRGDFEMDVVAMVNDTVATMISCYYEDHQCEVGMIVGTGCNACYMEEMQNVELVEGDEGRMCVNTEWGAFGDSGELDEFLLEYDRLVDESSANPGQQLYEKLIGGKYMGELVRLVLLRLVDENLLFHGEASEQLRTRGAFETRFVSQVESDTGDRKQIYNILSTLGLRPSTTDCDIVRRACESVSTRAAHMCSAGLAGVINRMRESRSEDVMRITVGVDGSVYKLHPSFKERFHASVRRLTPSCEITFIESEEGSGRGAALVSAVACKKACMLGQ
Outline: (§1)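 Human GK in 25 mM HEPES pH 7.1, 25 mM KCl, 2 mM MgCl2, 1 mM NADP, 1 mM DTT, 2 U/mL G6PDH and 5 mM D-glucose. Compound at 10 µM preincubated 10 min at room temperature. Started with 20 mM ATP (added stock). A340 read every 30 s for 5 min, slope from the first 3 min. Fold over DMSO, or relative scale (DMSO 0, 10 µM reference activator 1). Mean ± SEM, n = 3.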

[3] = target: T1, Hexokinase-4 (Homo sapiens); assay: Activation of human glucokinase assessed as conversion of D-glucose to D-glucose-6-phosphate at 10 uM preincubated for 10 mins […] measured for 5 mins at 30 secs time interval by G6PDH/NADP coupled assay relative to RO0281675; outline: as §1
[4] = Cmax in mouse at 30 mg/kg, po administered as single dose by LC/MS/MS analysis; details: in vivo
hERG (KCNH2) = hERG (KCNH2) (Homo sapiens, UniProt Q12809); assay: Inhibition of [3H]-dofetilide binding to human ERG expressed in HEK293 cell membranes at 30 uM after 1 hr by scintillation proximity assay relative to control; details: HEK293 cell membranes that express hERG, probe [3H]-dofetilide
Chain of hERG (KCNH2) (Q12809 whole entry): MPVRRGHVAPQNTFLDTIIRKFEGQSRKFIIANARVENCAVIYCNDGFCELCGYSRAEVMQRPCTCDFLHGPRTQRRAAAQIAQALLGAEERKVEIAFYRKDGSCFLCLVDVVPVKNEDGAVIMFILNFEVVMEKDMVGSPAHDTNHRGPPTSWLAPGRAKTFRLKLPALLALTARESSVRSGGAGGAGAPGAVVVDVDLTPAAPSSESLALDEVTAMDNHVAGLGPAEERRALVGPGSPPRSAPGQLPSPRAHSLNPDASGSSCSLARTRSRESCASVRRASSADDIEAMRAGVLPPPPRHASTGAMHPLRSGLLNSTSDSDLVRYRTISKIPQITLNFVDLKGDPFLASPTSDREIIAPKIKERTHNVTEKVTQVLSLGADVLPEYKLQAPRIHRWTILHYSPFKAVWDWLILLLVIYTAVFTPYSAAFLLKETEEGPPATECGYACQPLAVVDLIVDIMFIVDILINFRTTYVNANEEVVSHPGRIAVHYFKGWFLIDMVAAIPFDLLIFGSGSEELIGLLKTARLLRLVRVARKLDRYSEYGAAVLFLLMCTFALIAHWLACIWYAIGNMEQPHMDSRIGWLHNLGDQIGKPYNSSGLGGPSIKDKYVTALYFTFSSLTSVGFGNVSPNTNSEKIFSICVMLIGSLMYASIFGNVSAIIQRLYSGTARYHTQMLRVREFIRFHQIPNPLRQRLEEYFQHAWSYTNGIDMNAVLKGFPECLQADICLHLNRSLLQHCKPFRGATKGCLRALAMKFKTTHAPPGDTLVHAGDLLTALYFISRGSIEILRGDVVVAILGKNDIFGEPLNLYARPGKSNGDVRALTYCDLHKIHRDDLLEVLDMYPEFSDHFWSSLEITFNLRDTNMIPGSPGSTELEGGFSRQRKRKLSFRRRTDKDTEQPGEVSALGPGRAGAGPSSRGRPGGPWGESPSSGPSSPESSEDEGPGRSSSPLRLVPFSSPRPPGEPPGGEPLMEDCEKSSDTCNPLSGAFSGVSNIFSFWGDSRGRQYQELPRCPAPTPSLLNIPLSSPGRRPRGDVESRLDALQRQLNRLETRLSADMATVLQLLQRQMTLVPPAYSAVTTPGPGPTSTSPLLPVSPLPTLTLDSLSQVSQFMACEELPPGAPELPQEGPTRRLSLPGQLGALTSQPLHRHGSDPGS
Outline: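 hERG-HEK293 membranes with 10 nM final [3H]-dofetilide and poly-L-lysine SPA beads in 50 mM Tris-Cl, 1.0 mM MgCl2, 10 mM KCl, pH 7.4. Shaken 1 h, beads settled 3 h, then scintillation counting. Normalized to DMSO (0%) and E-4031 (100% inhibition). Single-point at 30 µM, mean ± SEM, n = 3.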

Mus musculus [5] = assay: Antidiabetic activity in po dosed C57BL/6J mouse assessed as reduction in blood glucose level administered 15 mins prior to glucose challenge measured up to 120 mins post dose by OGTT; type: functional, organism-based
Outline: (§2)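 Fasted male C57BL/6J or ob/ob mice (8 weeks, n = 8/group) dosed orally in 0.5% methylcellulose 15 or 30 min before a 2 g/kg oral glucose load. Tail vein glucose measured by glucometer at −15 or −30, 0, 20, 40, 60, 90 and 120 min. Incremental glucose AUC0-120 min compared with vehicle. Mean ± SEM, Dunnett's test.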

Mus musculus [6] = assay: Antidiabetic activity in C57BL/6J mouse assessed as reduction in blood glucose AUC (0 to 120 mins) at 30 mg/kg, po dosed 30 minutes prior to glucose challenge by OGTT relative to control; type: functional; set-up: scale not given: the % may be the effect or the level left; outline: as §2
Mus musculus [7] = assay: Antidiabetic activity in po dosed C57BL/6J mouse assessed as reduction in blood glucose level administered for 15 to 30 mins prior to glucose challenge measured up to 120 mins post dose by OGTT; type: functional, organism-based; outline: as §2
Mus musculus [8] = assay: Antidiabetic activity in C57BL/6J mouse assessed as increase in insulin secretion at 100 mg/kg, po measured up to 60 mins by ELISA; type: functional, organism-based
Outline: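 Male C57BL/6J mice (8 weeks) fasted 2 h, then dosed orally at time 0 (n = 8/group). Tail vein insulin measured at 0, 30 and 60 min by ultra-sensitive mouse insulin ELISA. Mean ± SEM, Dunnett's test.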

Mus musculus [9] = assay: Antidiabetic activity in ob/ob mouse assessed as reduction in plasma glucose level at 10 to 30 mg/kg, po bid administered for 28 days measured at post last dose by glucometric method; type: functional, organism-based
Outline: (§3)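 Male ob/ob mice (9 weeks) dosed orally twice daily for 4 weeks, vehicle 0.5% MC. Plasma glucose measured by portable glucometer at 2 and 4 weeks. Liver TG assessed at the end of treatment. Mean ± SEM (n = 10), Dunnett's test versus vehicle.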

Mus musculus [10] = assay: Antidiabetic activity in ob/ob mouse assessed as reduction in plasma glucose level at 10 to 30 mg/kg, po bid administered for 14 days measured at post last dose by glucometric method; type: functional, organism-based; outline: as §3
Mus musculus [11] = assay: Antidiabetic activity in po dosed ob/ob mouse assessed as reduction in blood glucose level administered for 15 to 30 mins prior to glucose challenge measured up to 120 mins post dose by OGTT; type: functional, organism-based; outline: as §2

SMILES | solubility kinetic [1] | fold change (FC) [2] | fold change (FC) [3] | inhibition at 1 h, 30 µM (hERG (KCNH2)) | also measured
CC(=O)N1CCCC1c1cc(C(=O)Nc2nc3c(s2)CCC3)c(C)s1 (stereo unspecified) | 7.81 µM (≈ 2.93 µg/mL) | 2.53 | 0.187 |  | 
Cc1sc([C@H]2CCCN2C(=O)CN(C)C)cc1C(=O)Nc1ncc(Cl)s1.Cl | 1.95 µM | 4.99 | 0.381 |  | 
Cc1sc(N2CCCCC2=O)cc1C(=O)Nc1nc2c(s1)CCC2 | 0.98 µM (≈ 0.354 µg/mL) | 2.96 | 0.235 |  | 
Cc1sc(-c2ccccc2C(N)=O)cc1C(=O)Nc1nc2c(s1)CCC2 | 1.95 µM (≈ 0.748 µg/mL) | 6.23 | 0.699 |  | Cmax [4]: < 1 µM
Cc1sc(-c2ccccc2C(=O)NCCN(C)C)cc1C(=O)Nc1nc2c(s1)CCC2 | 1.95 µM (≈ 0.887 µg/mL) | 4.31 | 0.428 |  | 
Cc1sc(N2CCCC2=O)cc1C(=O)Nc1nc2c(s1)CCC2 | 3.91 µM (≈ 1.36 µg/mL) | 2.41 | 0.168 |  | 
Cc1sc(C2CCCN2C(=O)CN(C)CCCCC(=O)O)cc1C(=O)Nc1ncc(F)s1 (stereo unspecified) |  | 6.95 | 0.619 | 77% | 
Cc1sc([C@@H]2CCCN2C(=O)CN(C)C)cc1C(=O)Nc1ncc(Cl)s1.Cl | 7.81 µM | 10.4 | 0.65 | 101% | Cmax [4]: > 9 µM; Activity (Mus musculus [5]): Active
Cc1sc(C2CCCN2C(=O)CN(C)CC(=O)O)cc1C(=O)Nc1ncc(F)s1 (stereo unspecified) |  | 6.92 | 0.71 | -6% | 
CCN(CC(=O)O)CC(=O)N1CCC[C@H]1c1cc(C(=O)Nc2ncc(F)s2)c(C)s1 [listing 1 of 2 here] |  |  |  | -1% | 
Cc1sc(C2CCCN2C(=O)CN(C)CCC(=O)O)cc1C(=O)Nc1ncc(F)s1.Cl (stereo unspecified) |  | 4.89 | 0.466 | 17% | Activity (Mus musculus [6]): 47%
Cc1sc(C2CCCN2C(=O)CNCC(=O)O)cc1C(=O)Nc1ncc(Cl)s1 (stereo unspecified) |  | 4.75 | 0.438 | 28% | 
CCN(CC(=O)O)CC(=O)N1CCC[C@H]1c1cc(C(=O)Nc2ncc(F)s2)c(C)s1 [listing 2 of 2 here] |  | 8.6 | 0.87 |  | Activity (Mus musculus [7]): Dose-dependent effect; Activity (Mus musculus [8]): Active; Activity (Mus musculus [9]): Active; Activity (Mus musculus [10]): Active; Activity (Mus musculus [11]): Dose-dependent effect
Cc1sc(C2CCCN2C(=O)CN(C)CCCC(=O)O)cc1C(=O)Nc1ncc(F)s1 (stereo unspecified) |  | 6.86 | 0.61 | 78% | 
Cc1sc(C2CCCN2C(=O)CN(C)C)cc1C(=O)Nc1ncc(Cl)s1 (stereo unspecified) | 3.91 µM (≈ 1.61 µg/mL) | 6.81 | 0.598 |  | 
Cc1sc(-c2ccccc2C(=O)NCCc2nnn[nH]2)cc1C(=O)Nc1nc2c(s1)CCC2 | 31.3 µM (≈ 15 µg/mL) | 0.84 | -0.019 |  | 
Cc1sc(-c2ccccc2C(=O)NCCC(N)=O)cc1C(=O)Nc1nc2c(s1)CCC2 | 3.91 µM (≈ 1.78 µg/mL) | 2.56 | 0.187 |  | 
Cc1sc([C@@H]2CCCN2C(=O)[C@H](C)N(C)CC(=O)O)cc1C(=O)Nc1ncc(F)s1 |  | 8.8 | 0.832 | 4% | 
Cc1sc([C@@H]2CCCN2C(=O)CN(C)CCC(=O)O)cc1C(=O)Nc1ncc(F)s1 |  | 7.26 | 0.686 | 49% | 
Cc1sc(C2CCCN2C(=O)CCN)cc1C(=O)Nc1nc2c(s1)CCC2 (stereo unspecified) | 0.98 µM (≈ 0.396 µg/mL) | 3.46 | 0.274 |  | 
CC(=O)N(C)CC(=O)N1CCCC1c1cc(C(=O)Nc2ncc(Cl)s2)c(C)s1 (stereo unspecified) |  | 2.57 | 0.118 |  | 
Cc1sc(C2CCCN2C(=O)CN)cc1C(=O)Nc1nccs1 (stereo unspecified) | 7.81 µM (≈ 2.74 µg/mL) | 3.67 | 0.293 |  | 
Cc1sc(-c2ccccc2C(=O)NCCO)cc1C(=O)Nc1nc2c(s1)CCC2 | 0.98 µM (≈ 0.419 µg/mL) | 3.89 | 0.373 |  | 
CC(=O)NCC(=O)N1CCCC1c1cc(C(=O)Nc2ncc(Cl)s2)c(C)s1 (stereo unspecified) |  | 5.32 | 0.395 | 3% | 
Cc1sc(C2CCCN2C(=O)CN(C)C)cc1C(=O)Nc1nccs1 (stereo unspecified) | 7.81 µM (≈ 2.96 µg/mL) | 4.7 | 0.38 |  | 
Cc1sc(C2CCCN2C(=O)CN(C)S(C)(=O)=O)cc1C(=O)Nc1ncc(Cl)s1 (stereo unspecified) |  | 3.24 | 0.168 |  | 
Cc1sc(C2CCCN2C(=O)CNS(C)(=O)=O)cc1C(=O)Nc1ncc(Cl)s1 (stereo unspecified) |  | 6.21 | 0.46 | 16% | 
Cc1sc(C2CCCN2C(=O)CN(C)CC(=O)O)cc1C(=O)Nc1ncc(Cl)s1.Cl (stereo unspecified) |  | 8.35 | 0.718 | 11% | Activity (Mus musculus [6]): 82%
CC(=O)N1CCCCC1c1cc(C(=O)Nc2nc3c(s2)CCC3)c(C)s1 (stereo unspecified) | 0.98 µM (≈ 0.382 µg/mL) | 1.13 | 0.017 |  | 
Cc1sc(C2CCCN2C(=O)CCN)cc1C(=O)Nc1nccs1 (stereo unspecified) | 15.6 µM (≈ 5.69 µg/mL) | 2.86 | 0.175 |  | 
